Source: ChEMBL document CHEMBL1157153, “Novel cyclohexene derivatives as anti-sepsis agents: synthetic studies and inhibition of NO and cytokine production” (Bioorg Med Chem, 2008)

What was measured:
RAW264.7 [1] = assay: Suppression of LPS-induced NO production in mouse RAW264.7 cells by fluorometric assay; format: functional, cell-based
Method in brief: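 RAW264.7 cells were seeded at 1 × 10⁵ cells/well and incubated overnight. Supernatant was removed and cells were stimulated with 10 ng/mL LPS plus graded compound concentrations for 20 h at 37 °C, 5% CO₂. The medium was phenol red-free RPMI1640 with 1% heat-inactivated FBS. Compounds came from 10 mM DMF stocks diluted in medium. Supernatant nitrite was read with DAN, then NaOH, as fluorescence at ex 355/em 460 nm.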

RAW264.7 [2] = assay: Suppression of LPS-induced TNFalpha production in mouse RAW264.7 cells; format: functional, cell-based
Method in brief: (§1)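 IC50 is the concentration cutting TNF-α or IL-6 production to 50% of control. Values are means ± SD from three or four experiments.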

RAW264.7 [3] = assay: Suppression of LPS-induced IL6 production in mouse RAW264.7 cells; format: functional, cell-based; method in brief: as §1
Mus musculus [4] = assay: Suppression of LPS-induced serum NO production in mouse endotoxin shock model at 3 mg/kg, iv administered 1 hr before LPS challenge by fluorometric assay
Mus musculus [5] = assay: Protective effect against lethal septic shock in iv dosed mouse endotoxin shock model; format: functional
Method in brief: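 Mice challenged with a lethal dose of LPS (7 mg/kg ip). Compounds were dissolved in 10% (w/v) glucuronylglucosyl-beta-cyclodextrin sodium salt and given intravenously at 1, 3 and 10 mg/kg, 1 h before LPS. Vehicle-dosed mice served as controls. Survival was recorded for 7 days after challenge and reported as survivors/total. ED50 is given in mg/kg.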

Mus musculus [6] = assay: Protective effect against lethal septic shock in mouse endotoxin shock model assessed as survival at 10 mg/kg, iv; format: functional, organism-based; parameters: dose 10 mg/kg
Method in brief: (§2)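 Mice got a lethal LPS dose of 7 mg/kg ip. Compound was given iv 1 h before LPS, in 10% (w/v) glucuronylglucosyl-β-cyclodextrin sodium salt. Survival was recorded over 7 days after LPS, with 7–10 mice per group.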

Mus musculus [7] = assay: Suppression of LPS-induced serum NO production in mouse endotoxin shock model at 1 mg/kg, iv administered 1 hr before LPS challenge by fluorometric assay
Mus musculus [8] = assay: Suppression of LPS-induced serum NO production in mouse endotoxin shock model at 10 mg/kg, iv administered 1 hr before LPS challenge by fluorometric assay
Mus musculus [9] = assay: Protective effect against lethal septic shock in mouse endotoxin shock model assessed as survival at 1 mg/kg, iv; format: functional, organism-based; parameters: dose 1 mg/kg; method in brief: as §2

`CCOC(=O)C1=CCCCC1S(=O)(=O)Cc1ccccc1Cl` (single isomer, unassigned; (-)) was tested, and the IC50 (RAW264.7 [1]; raw264.7) was 1200 nM.

`CCOC(=O)C1=CCCCC1S(=O)(=O)C(C)c1ccc(F)cc1Cl` (stereo in doubt; 22a) was tested, and the IC50 (RAW264.7 [2]) was 42 nM, the IC50 (RAW264.7 [3]) was 5.8 nM and the IC50 (RAW264.7 [1]; raw264.7) was 14 nM.

`CCOC(=O)C1=CCCCC1S(=O)(=O)Cc1ccccc1` (stereo not given) showed an IC50 (RAW264.7 [1]; Mus musculus, RAW264.7) of 101 nM.

`CCC(=O)C1=CCCCC1S(=O)(=O)Cc1ccc(F)cc1Cl` (stereo not given) was tested, and the IC50 (RAW264.7 [1]; Mus musculus, RAW264.7) was 64 nM.

With `CCOC(=O)C1=CCCCC1S(=O)(=O)C(C)c1ccc(F)cc1Cl` (single isomer, unassigned; (+)) the IC50 (RAW264.7 [1]; raw264.7) was 4 nM.

With `CCOC(=O)C1=CCCCC1S(=O)(=O)Cc1ccc(Cl)cc1` (stereo not given) the IC50 (RAW264.7 [1]; Mus musculus, RAW264.7) was 101 nM.

In the case of `CCOC(=O)C1=CCCCC1S(=O)(=O)Cc1ccc(F)c(Cl)c1` (stereo not given), the IC50 (RAW264.7 [1]; Mus musculus, RAW264.7) is reported as 13 nM.

For `CCOC(=O)C1=CCCCC1S(=O)(=O)Nc1ccc(F)cc1Cl` (stereo not given), the IC50 (RAW264.7 [1]; Mus musculus, RAW264.7) was 4.5 nM.

Work on `CCOC(=O)C1=CCCCC1S(=O)(=O)Cc1ccccc1Cl` (single isomer, unassigned; (+)) yielded an IC50 (RAW264.7 [1]; raw264.7) of 11 nM.

Molecule `CCOC(=O)C1=CCCCC1S(=O)(=O)C(C)c1ccccc1` (stereo in doubt; 19a) has an IC50 (RAW264.7 [1]; raw264.7) of 100 nM.

`CCOC(=O)C1=CCCCC1S(=O)(=O)Cc1ccc(F)cc1F` (stereo not given) gave an IC50 (RAW264.7 [1]; Mus musculus, RAW264.7) of 14 nM.

`CCOC(=O)C1=CCCCC1S(=O)(=O)Cc1c[nH]c2ccccc12` (stereo not given) showed an IC50 (RAW264.7 [1]; Mus musculus, RAW264.7) of 1010 nM.

In the case of `CCOC(=O)C1=CCCCC1S(=O)(=O)Cc1cccc(Cl)c1` (stereo not given), the IC50 (RAW264.7 [1]; Mus musculus, RAW264.7) is reported as 14 nM.

`CCOC(=O)C1=CCCCC1S(=O)(=O)Cc1ccc(F)cc1Cl` (stereo in doubt; (-)-10a) was tested, and the IC50 (RAW264.7 [1]; raw264.7) was 10000 nM.

With `COC(=O)C1=CCCCC1S(=O)(=O)Cc1ccc(F)cc1Cl` (stereo not given) the IC50 (RAW264.7 [1]; Mus musculus, RAW264.7) was 99 nM.

Molecule `CCOC(=O)C1=CCCCC1SCc1ccc(F)cc1Cl` (stereo not given) has an IC50 (RAW264.7 [1]; Mus musculus, RAW264.7) of 5640 nM.

For `CCOC(=O)C1=CCCCC1S(=O)(=O)Cc1cc2ccccc2s1` (stereo not given), the IC50 (RAW264.7 [1]; Mus musculus, RAW264.7) was 101 nM.

`CCOC(=O)C1=CCCCC1S(=O)(=O)Cc1ccccc1F` (stereo not given) gave an IC50 (RAW264.7 [1]; Mus musculus, RAW264.7) of 97 nM.

Molecule `CCOC(=O)C1=CCCCC1S(=O)(=O)C(CF)c1ccc(F)cc1Cl` (stereo in doubt; 26a) has an IC50 (RAW264.7 [1]; raw264.7) of 435 nM.

`O=S(=O)(Cc1ccc(F)cc1Cl)C1CCCC=C1CO` (stereo not given) gave an IC50 (RAW264.7 [1]; Mus musculus, RAW264.7) of over 10000 nM.

Molecule `CCOC(=O)C1=CCCCC1S(=O)(=O)Cc1ccncc1` (stereo not given) has an IC50 (RAW264.7 [1]; Mus musculus, RAW264.7) of 1410 nM.

Molecule `CCOC(=O)C1=CCCCC1S(=O)(=O)Cc1ccc(F)cc1Cl` (single isomer, unassigned; (+)) has an IC50 (RAW264.7 [1]; raw264.7) of 5.7 nM.

With `CCCCOC(=O)C1=CCCCC1S(=O)(=O)Cc1ccc(F)cc1Cl` (stereo not given) the IC50 (RAW264.7 [1]; Mus musculus, RAW264.7) was 103 nM.

`CCOC(=O)C1=CCCCC1S(=O)(=O)C(C)c1ccccc1` (stereo in doubt; 19b) gave an IC50 (RAW264.7 [1]; raw264.7) of 1320 nM.

In the case of `CCCOC(=O)C1=CCCCC1S(=O)(=O)Cc1ccc(F)cc1Cl` (stereo not given), the IC50 (RAW264.7 [1]; Mus musculus, RAW264.7) is reported as 14 nM.

`CCOC(=O)C1=CCCCC1S(=O)(=O)Cc1cccc(F)c1F` (stereo not given) was tested, and the IC50 (RAW264.7 [1]; Mus musculus, RAW264.7) was 100 nM.

`CCOC(=O)C1=CCCC[C@H]1S(=O)(=O)Cc1ccc(F)cc1Cl` was tested, and the IC50 (RAW264.7 [2]) was 8.3 nM, the inhibition in vivo at 3 mg/kg (Mus musculus [4]) was 54% and the ED50 (Mus musculus [5]) was 1.85 mg/kg. For the same molecule, the Activity (Mus musculus [6]) was “Non-toxic”, the inhibition in vivo at 1 mg/kg (Mus musculus [7]) was 27% and the IC50 (RAW264.7 [3]) was 1.5 nM. The inhibition in vivo at 10 mg/kg (Mus musculus [8]) was 76%.

Work on `CC(C)OC(=O)C1=CCCCC1S(=O)(=O)Cc1ccc(F)cc1Cl` (stereo not given) yielded an IC50 (RAW264.7 [1]; Mus musculus, RAW264.7) of 100 nM.

`CCCC(=O)C1=CCCCC1S(=O)(=O)Cc1ccc(F)cc1Cl` (stereo not given) showed an IC50 (RAW264.7 [1]; Mus musculus, RAW264.7) of 11 nM.

`CCOC(=O)C1=CCCCC1S(=O)(=O)Cc1cc(Cl)ccc1F` (stereo not given) was tested, and the IC50 (RAW264.7 [1]; Mus musculus, RAW264.7) was 23 nM.

With `CCOC(=O)C1=CCCCC1S(=O)(=O)Cc1cccc(Cl)c1F` (stereo not given) the IC50 (RAW264.7 [1]; Mus musculus, RAW264.7) was 12 nM.

Molecule `CCOC(=O)C1=CCCCC1S(=O)(=O)Cc1ccc(F)cc1Cl` (stereo in doubt; 10a) has an IC50 (RAW264.7 [2]) of 21 nM, an IC50 (RAW264.7 [3]) of 4.8 nM and an IC50 (RAW264.7 [1]; raw264.7) of 10 nM.

`CCOC(=O)C1=CCCC[C@H]1S(=O)(=O)[C@@H](C)c1ccc(F)cc1Cl` showed an IC50 (RAW264.7 [2]) of 20 nM, an inhibition in vivo at 3 mg/kg (Mus musculus [4]) of 55.7% and an ED50 (Mus musculus [5]) of 5.6 mg/kg. The Activity (Mus musculus [6]) was “Non-toxic”, the inhibition in vivo at 1 mg/kg (Mus musculus [7]) was -10.1% and the Activity (Mus musculus [9]) was “Toxic”. It also gave an IC50 (RAW264.7 [3]) of 1.8 nM and an inhibition in vivo at 10 mg/kg (Mus musculus [8]) of 78%.

`CCOC(=O)C1=CCCCC1S(=O)(=O)Cc1ccc(Cl)c(Cl)c1` (stereo not given) showed an IC50 (RAW264.7 [1]; Mus musculus, RAW264.7) of 53 nM.

Molecule `CCC(O)C1=CCCCC1S(=O)(=O)Cc1ccc(F)cc1Cl` (stereo not given) has an IC50 (RAW264.7 [1]; Mus musculus, RAW264.7) of over 10000 nM.

With `CCOC(=O)C1=CCCCC1S(=O)(=O)Cc1ccccc1Cl` (stereo in doubt; 10e) the IC50 (RAW264.7 [1]; raw264.7) was 14 nM.

For `CCOC(=O)C1=CCCCC1S(=O)(=O)Oc1ccc(F)cc1Cl` (stereo not given), the IC50 (RAW264.7 [1]; Mus musculus, RAW264.7) was 904 nM.

`CCOC(=O)C1=CCCCC1S(=O)(=O)Cc1cc2ccccc2o1` (stereo not given) was tested, and the IC50 (RAW264.7 [1]; Mus musculus, RAW264.7) was 134 nM.

`CCOC(=O)C1=CCCCC1S(=O)(=O)C(C)c1ccc(F)cc1Cl` (stereo in doubt; 22b) was tested, and the IC50 (RAW264.7 [1]; raw264.7) was 102 nM.

Work on `CC(=O)OCC1=CCCCC1S(=O)(=O)Cc1ccc(F)cc1Cl` (stereo not given) yielded an IC50 (RAW264.7 [1]; Mus musculus, RAW264.7) of over 10000 nM.

Work on `CCOC(=O)C1=CCCCC1S(=O)(=O)Cc1cccc(Cl)c1Cl` (stereo not given) yielded an IC50 (RAW264.7 [1]; Mus musculus, RAW264.7) of 65 nM.

Molecule `CCOC(=O)C1=CCCCC1S(=O)(=O)Cc1ccsc1` (stereo not given) has an IC50 (RAW264.7 [1]; Mus musculus, RAW264.7) of 105 nM.

Work on `CCOC(=O)C1=CCCCC1S(=O)(=O)Cc1coc2ccccc12` (stereo not given) yielded an IC50 (RAW264.7 [1]; Mus musculus, RAW264.7) of 106 nM.

With `CCOC(=O)C1=CCCCC1S(=O)(=O)Cc1ccc(Cl)cc1F` (stereo not given) the IC50 (RAW264.7 [1]; Mus musculus, RAW264.7) was 104 nM.

`CCOC(=O)C1=CCCCC1S(=O)(=O)Cc1ccc(Cl)cc1Cl` (stereo not given) gave an IC50 (RAW264.7 [1]; Mus musculus, RAW264.7) of 60 nM.

For `CCOC(=O)C1=CCCCC1S(=O)(=O)C(CF)c1ccc(F)cc1Cl` (stereo in doubt; 26b), the IC50 (RAW264.7 [1]; Mus musculus, RAW264.7) was 729 nM.

Molecule `CCOC(=O)C1=CCCCC1S(=O)(=O)C(C)c1ccc(F)cc1Cl` (single isomer, unassigned; (-)) has an IC50 (RAW264.7 [1]; raw264.7) of 1300 nM.

With `CCOC(=O)C1=CCCCC1NS(=O)(=O)c1ccc(F)cc1Cl` (stereo not given) the IC50 (RAW264.7 [1]; Mus musculus, RAW264.7) was over 10000 nM.
